Results reported in ChEMBL document CHEMBL1157556, “Synthesis and biological screening of a combinatorial library of beta-chlorovinyl chalcones as anticancer, anti-inflammatory and antimicrobial agents” (Bioorg Med Chem, 2010).
≈ marks a conversion by molar mass, not a printed value.

What was measured:
ACHN [1] = assay: Anticancer activity against human ACHN cells at 500 nM after 48 hrs by propidium iodide fluorescence assay; type: functional
Procedure, shortened: (§1)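 Propidium iodide DNA-fluorescence assay. Seeding 3000–7500 cells/well, 24 h recovery at 37 °C in 5% CO₂. Compounds in 0.1% DMSO added to triplicate wells at 10 µM. Flavopiridol 700 nM and gemcitabine 500 nM as reference inhibitors. Plates frozen at −80 °C for 24 h, thawed to room temperature, fluorescence read at excitation 530 nm and emission 620 nm. Percent cytotoxicity calculated.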

PANC-1 [2] = assay: Anticancer activity against human PANC1 cells at 500 nM after 48 hrs by propidium iodide fluorescence assay; type: functional; procedure, shortened: as §1
Calu-1 [3] = assay: Anticancer activity against human Calu1 cells at 500 nM after 48 hrs by propidium iodide fluorescence assay; type: functional; procedure, shortened: as §1
NCI-H460 [4] = assay: Anticancer activity against human H460 cells at 500 nM after 48 hrs by propidium iodide fluorescence assay; type: functional; procedure, shortened: as §1
HCT-116 [5] = assay: Anticancer activity against human HCT116 cells at 500 nM after 48 hrs by propidium iodide fluorescence assay; type: functional; procedure, shortened: as §1
THP-1 [6] = assay: Antiinflammatory activity in human THP1 cells assessed as inhibition of LPS-induced IL6 release at 10 uM after 24 hrs by ELISA; type: functional; settings: THP-1, 24 h
Procedure, shortened: (§2)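 THP-1 cells grown in RPMI 1640 with 10% FBS, penicillin and streptomycin, then PMA-differentiated. Compounds in 0.5% DMSO preincubated 30 min at 37 °C before LPS (E. coli 0127:B8) stimulation. TNF-α and IL-6 release measured by kit per the manufacturer (BD Biosciences). Percent inhibition calculated relative to control. Dexamethasone 1 µM as reference.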

THP-1 [7] = assay: Antiinflammatory activity in human THP1 cells assessed as inhibition of LPS-induced TNFalpha release at 10 uM after 24 hrs by ELISA; type: functional; settings: THP-1, 24 h; procedure, shortened: as §2
THP-1 [8] = assay: Cytotoxicity against human THP1 cells assessed as CCK8 release at 10 uM after 24 hrs by ELISA; type: cell-based; settings: thp-1, 24 h
Procedure, shortened: (§3)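 Same THP-1 cytokine-assay cells, with compounds in 0.5% DMSO and LPS stimulation, were scored in parallel for cytotoxicity by CCK-8.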

ACHN [9] = assay: Anticancer activity against human ACHN cells at 10 uM after 48 hrs by propidium iodide fluorescence assay; type: functional; procedure, shortened: as §1
PANC-1 [10] = assay: Anticancer activity against human PANC1 cells at 10 uM after 48 hrs by propidium iodide fluorescence assay; type: functional; procedure, shortened: as §1
Calu-1 [11] = assay: Anticancer activity against human Calu1 cells at 10 uM after 48 hrs by propidium iodide fluorescence assay; type: functional; procedure, shortened: as §1
NCI-H460 [12] = assay: Anticancer activity against human H460 cells at 10 uM after 48 hrs by propidium iodide fluorescence assay; type: functional; procedure, shortened: as §1
HCT-116 [13] = assay: Anticancer activity against human HCT116 cells at 10 uM after 48 hrs by propidium iodide fluorescence assay; type: functional; procedure, shortened: as §1
Escherichia coli [14] = assay: Antibacterial activity against Escherichia coli MTCC 1650 after 24 hrs; type: functional; settings: MTCC 1650, 24 h
Procedure, shortened: (§4)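 Agar well diffusion on Mueller Hinton agar seeded with 0.1 mL of a 10⁵ cfu/mL suspension in 0.85% saline. Compounds dissolved in DMSO, final concentrations 25–250 µg/mL, 0.1 mL loaded per 6 mm well. DMSO (1%) control; tetracycline (10 µg/mL) reference. Duplicate plates incubated 24 h at 37 °C. Inhibition zone read in mm. MIC taken as lowest concentration giving complete growth inhibition.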

Proteus vulgaris [15] = assay: Antibacterial activity against Proteus vulgaris MTCC 1771 after 24 hrs; type: functional; settings: MTCC 1771, 24 h; procedure, shortened: as §4
Klebsiella pneumoniae [16] = assay: Antibacterial activity against Klebsiella pneumoniae NCIM 2957 after 24 hrs; type: functional; settings: NCIM 2957, 24 h; procedure, shortened: as §4
Staphylococcus aureus [17] = assay: Antibacterial activity against Staphylococcus aureus MTCC 96 after 24 hrs; type: functional; settings: MTCC 96, 24 h; procedure, shortened: as §4
Bacillus subtilis [18] = assay: Antibacterial activity against Bacillus subtilis MTCC 1789 after 24 hrs; type: functional; settings: MTCC 1789, 24 h; procedure, shortened: as §4
Escherichia coli [19] = assay: Antibacterial activity against Escherichia coli MTCC 1650 at 50 ug/ml after 24 hrs agar diffusion method; type: functional; settings: MTCC 1650, 24 h, read-out: IZ; procedure, shortened: as §4
Proteus vulgaris [20] = assay: Antibacterial activity against Proteus vulgaris MTCC 1771 at 50 ug/ml after 24 hrs agar diffusion method; type: functional; settings: MTCC 1771, 24 h, read-out: IZ; procedure, shortened: as §4
Klebsiella pneumoniae [21] = assay: Antibacterial activity against Klebsiella pneumoniae NCIM 2957 at 50 ug/ml after 24 hrs agar diffusion method; type: functional; settings: NCIM 2957, 24 h, read-out: IZ; procedure, shortened: as §4
Staphylococcus aureus [22] = assay: Antibacterial activity against Staphylococcus aureus MTCC 96 at 50 ug/ml after 24 hrs agar diffusion method; type: functional; settings: MTCC 96, 24 h, read-out: IZ; procedure, shortened: as §4
Bacillus subtilis [23] = assay: Antibacterial activity against Bacillus subtilis MTCC 1789 at 50 ug/ml after 24 hrs agar diffusion method; type: functional; settings: MTCC 1789, 24 h, read-out: IZ; procedure, shortened: as §4
Aspergillus niger = assay: Antifungal activity against Aspergillus niger MTCC 1781 at 100 ug/ml after 48 hrs agar diffusion method; type: functional; settings: MTCC 1781, 48 h, read-out: IZ
Procedure, shortened: (§5)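 Fungal spore suspensions in sterile distilled water adjusted to 10⁶ cfu/mL; 0.1 mL spread on Sabouraud dextrose agar. Wells of 6 mm filled with 0.1 mL compound dilution in DMSO. DMSO (1%) control; nystatin (30 µg/mL) reference. Duplicate plates incubated at 28 °C for 48 h. Activity read as inhibition zone diameter in mm.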

Aspergillus flavus = assay: Antifungal activity against Aspergillus flavus MTCC 2501 at 100 ug/ml after 48 hrs agar diffusion method; type: functional; settings: MTCC 2501, 48 h, read-out: IZ; procedure, shortened: as §5
Trichoderma viride = assay: Antifungal activity against Trichoderma viride MTCC 167 at 100 ug/ml after 48 hrs agar diffusion method; type: functional; settings: MTCC 167, 48 h, read-out: IZ; procedure, shortened: as §5
Candida albicans = assay: Antifungal activity against Candida albicans MTCC 227 at 100 ug/ml after 48 hrs agar diffusion method; type: functional; settings: MTCC 227, 48 h, read-out: IZ; procedure, shortened: as §5
Penicillium chrysogenum = assay: Antifungal activity against Penicillium chrysogenum MTCC 1996 at 100 ug/ml after 48 hrs agar diffusion method; type: functional; settings: MTCC 1996, 48 h, read-out: IZ; procedure, shortened: as §5
ACHN [24] = assay: Anticancer activity against human ACHN cells at 700 nM after 48 hrs by propidium iodide fluorescence assay; type: functional; procedure, shortened: as §1
PANC-1 [25] = assay: Anticancer activity against human PANC1 cells at 700 nM after 48 hrs by propidium iodide fluorescence assay; type: functional; procedure, shortened: as §1
Calu-1 [26] = assay: Anticancer activity against human Calu1 cells at 700 nM after 48 hrs by propidium iodide fluorescence assay; type: functional; procedure, shortened: as §1
NCI-H460 [27] = assay: Anticancer activity against human H460 cells at 700 nM after 48 hrs by propidium iodide fluorescence assay; type: functional; procedure, shortened: as §1
HCT-116 [28] = assay: Anticancer activity against human HCT116 cells at 700 nM after 48 hrs by propidium iodide fluorescence assay; type: functional; procedure, shortened: as §1
THP-1 [29] = assay: Antiinflammatory activity in human THP1 cells assessed as inhibition of LPS-induced TNFalpha release at 1 uM after 24 hrs by ELISA; type: functional; settings: THP-1, 24 h; procedure, shortened: as §2
THP-1 [30] = assay: Antiinflammatory activity in human THP1 cells assessed as inhibition of LPS-induced IL6 release at 1 uM after 24 hrs by ELISA; type: functional; settings: THP-1, 24 h; procedure, shortened: as §2
THP-1 [31] = assay: Cytotoxicity against human THP1 cells assessed as CCK8 release at 1 uM after 24 hrs by ELISA; type: cell-based; settings: thp-1, 24 h; procedure, shortened: as §3

Row | Structure (SMILES) | inhibition at 10 µM (THP-1 [6]) [%] | inhibition at 10 µM (THP-1 [7]) [%] | Activity (THP-1 [8]) [%] | Activity (ACHN [9]) [%] | Activity (PANC-1 [10]) [%] | Activity (Calu-1 [11]) [%] | Activity (NCI-H460 [12]) [%] | Activity (HCT-116 [13]) [%] | MIC (Escherichia coli [14]) [µg/mL] | MIC (Proteus vulgaris [15]) [µg/mL] | MIC (Klebsiella pneumoniae [16]) [µg/mL] | MIC (Staphylococcus aureus [17]) [µg/mL] | MIC (Bacillus subtilis [18]) [µg/mL] | zone of inhibition at 50 µg/mL (Escherichia coli [19]) [mm] | zone of inhibition at 50 µg/mL (Proteus vulgaris [20]) [mm] | zone of inhibition at 50 µg/mL (Klebsiella pneumoniae [21]) [mm] | zone of inhibition at 50 µg/mL (Staphylococcus aureus [22]) [mm] | zone of inhibition at 50 µg/mL (Bacillus subtilis [23]) [mm] | zone of inhibition at 100 µg/mL (Aspergillus niger) [mm] | zone of inhibition at 100 µg/mL (Aspergillus flavus) [mm] | further results
1 | Nc1ccn([C@@H]2O[C@H](CO)[C@@H](O)C2(F)F)c(=O)n1 [GEMCITABINE] |  |  |  |  |  |  |  |  |  |  |  |  |  |  |  |  |  |  |  |  | Activity (ACHN [1]): 70%; Activity (PANC-1 [2]): 71%; Activity (Calu-1 [3]): 70%; Activity (NCI-H460 [4]): 68%; Activity (HCT-116 [5]): 76%
2 | COc1ccc(C(=O)/C=C/C=C(\Cl)c2ccc(F)cc2)cc1 | 6 | 0 | 2 | 17 | 1 | 0 | 14 | 0 | 50 (≈ 158 µM) | 50 (≈ 158 µM) | 50 (≈ 158 µM) | 50 (≈ 158 µM) | 50 (≈ 158 µM) | 11 | 16 | 15 | 16 | 15 | 8 | 15 | zone of inhibition at 100 µg/mL (Trichoderma viride): 14 mm; zone of inhibition at 100 µg/mL (Candida albicans): 8 mm; zone of inhibition at 100 µg/mL (Penicillium chrysogenum): 15 mm
3 | CN1CC[C@H](c2c(O)cc(O)c3c(=O)cc(-c4ccccc4Cl)oc23)[C@H](O)C1 [ALVOCIDIB] |  |  |  |  |  |  |  |  |  |  |  |  |  |  |  |  |  |  |  |  | Activity (ACHN [24]): 68%; Activity (PANC-1 [25]): 75%; Activity (Calu-1 [26]): 68%; Activity (NCI-H460 [27]): 84%; Activity (HCT-116 [28]): 71%
4 | COc1ccc(C(=O)/C=C/C=C(\Cl)c2cccc(Cl)c2)c(OC)c1 | 7 | 0 | 0 | 32 | 32 | 40 | 31 | 37 | 50 (≈ 138 µM) | 50 (≈ 138 µM) | 50 (≈ 138 µM) | 50 (≈ 138 µM) | 50 (≈ 138 µM) | 12 | 13 | 16 | 16 | 18 | 14 | 15 | zone of inhibition at 100 µg/mL (Trichoderma viride): 13 mm; zone of inhibition at 100 µg/mL (Candida albicans): 10 mm; zone of inhibition at 100 µg/mL (Penicillium chrysogenum): 10 mm
5 | C[C@@H]1C[C@H]2[C@@H]3CCC4=CC(=O)C=C[C@]4(C)[C@@]3(F)[C@@H](O)C[C@]2(C)[C@@]1(O)C(=O)CO [DEXAMETHASONE] |  |  |  |  |  |  |  |  |  |  |  |  |  |  |  |  |  |  |  |  | inhibition at 1 µM (THP-1 [29]): 73%; inhibition at 1 µM (THP-1 [30]): 84%; Activity (THP-1 [31]): 0%
